Data from paper PMC3985699 (Journal of the American Chemical Society, 2014).
In brackets after ≈: the same amount, converted by molar mass.

Columns and labels:
S. aureus = assay: Initial antibacterial screen of in silico hits; format: cell-based, Staphylococcus aureus; conditions: initial screening of in silico hits
E. faecium = assay: Initial antibacterial screen of in silico hits; format: cell-based, Enterococcus faecium; conditions: initial screening of in silico hits
[1] = system: S. hemolyticus ATCC 29970; assay: MIC by microdilution; format: cell-based; conditions: Streptococcus pyogenes, ATCC29970
S. aureus VRS1 = assay: MIC by microdilution; format: cell-based; conditions: Staphylococcus aureus, MRSA
Method in brief: (§1)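 S. aureus was tested by CLSI broth microdilution in cation-adjusted Mueller Hinton II broth, final inoculum 5 × 10⁵ CFU/mL, 35 °C, read after 16–20 or 20–24 h; oxacillin was tested with 2% NaCl. MIC was the lowest concentration without visible growth, in triplicate. For ATCC 29213, inocula of 5 × 10⁶ and 5 × 10⁷ CFU/mL were also tested.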

S. aureus NRS119 = assay: MIC by microdilution; format: cell-based; conditions: Staphylococcus aureus
Method in brief: as §1

S. oralis ATCC 9811 = assay: MIC by microdilution; format: cell-based; conditions: Streptococcus oralis, ATCC9811
Method in brief: (§2)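 Streptococcal MICs came from CLSI broth microdilution in cation-adjusted Mueller Hinton II broth with 5% lysed horse blood. Final inoculum 5 × 10⁵ CFU/mL, incubation at 35 °C, read after 16–20 or 20–24 h depending on species. MIC was the lowest concentration without visible growth, determined in triplicate.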

[2] = biological target: purified recombinant PBP2a (Staphylococcus aureus, UniProt P07944); assay: Continuous spectrophotometric PBP2a inhibition assay with nitrocefin; format: biochemical, MRSA
Hemolysis assay = format: cell-based, horse; conditions: horse, washed red blood cells from horse whole blood
S. aureus ATCC 29213 = assay: MIC by microdilution; format: cell-based; conditions: Staphylococcus aureus, ATCC29213
Method in brief: as §1

S. aureus ATCC 27660 = assay: MIC by microdilution; format: cell-based; conditions: Staphylococcus aureus, ATCC27660
Method in brief: as §1

S. pyogenes ATCC 49399 = assay: MIC by microdilution; format: cell-based; conditions: Streptococcus pyogenes, ATCC49399
Method in brief: as §2

E. faecium 106 (Van R) = assay: MIC by microdilution; format: cell-based; conditions: Enterococcus faecium
Method in brief: (§3)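 CLSI broth microdilution in cation-adjusted Mueller Hinton II broth, final inoculum 5 × 10⁵ CFU/mL. Plates incubated at 35 °C and read after 16–20 or 20–24 h depending on species. MIC taken as the lowest concentration with no visible growth. All determinations in triplicate.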

S. epidermis ATCC 35547 = assay: MIC by microdilution; format: cell-based
Method in brief: as §3

S. aureus VRS2 = assay: MIC by microdilution; format: cell-based; conditions: Staphylococcus aureus, MRSA
Method in brief: as §1

S. aureus NRS120 = assay: MIC by microdilution; format: cell-based; conditions: Staphylococcus aureus
Method in brief: as §1

E. faecalis ATCC 29212 = assay: MIC by microdilution; format: cell-based; conditions: Enterococcus faecalis, ATCC29212
Method in brief: as §3

[3] = system: E. faecium 119–39A (Van S); assay: MIC by microdilution; format: cell-based; conditions: Enterococcus faecium
Method in brief: as §3

E. faecalis 201 (Van S) = assay: MIC by microdilution; format: cell-based; conditions: Enterococcus faecalis
Method in brief: as §3

E. faecium NCTC 7171 = assay: MIC by microdilution; format: cell-based; conditions: Enterococcus faecium, NCTC7171
Method in brief: as §3

S. aureus NRS100 (COL) = assay: MIC by microdilution; format: cell-based; conditions: Staphylococcus aureus
Method in brief: as §1

Pharmacokinetics in mice = format: in vivo; conditions: for volume of distribution (in words): single 50 mg/kg iv
Method in brief: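 Female ICR mice received a single 50 mg/kg dose, either iv in 10% DMSO/25% Tween-80/65% water or po by gavage (n = 3 per time point). Terminal blood was taken at 2 min–24 h after iv and 0.5–48 h after po, then centrifuged for plasma. Plasma was precipitated with acetonitrile containing internal standard and analysed by C18 UPLC-ESI(+)-MRM against calibration curves in blank mouse plasma.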

[4] = system: E. coli S30 extract coupled transcription and translation system; assay: In vitro transcription/translation assay; format: biochemical; conditions: concentrations of up to 160 μg/mL (80-fold above the MIC)
Method in brief: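 The coupled system used the E. coli S30 extract (circular DNA) with a pUC19 lacZ template. Test compound was added at 0.5, 5, 50 and 160 μg/mL alongside a negative control. Reactions ran 2 h at 37 °C and were stopped on ice for 5 min. β-Galactosidase was quantified by o-nitrophenyl-β-D-galactoside hydrolysis, read at 420 nm against a standard curve.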

[5] = system: RNA synthesis (transcription) of S. aureus; assay: Macromolecular synthesis assay, [5-3H]-uridine incorporation; format: cell-based, Staphylococcus aureus; conditions: S. aureus ATCC 29213, logarithmic phase; 0.25 and 0.5 μg/mL
Method in brief: (§4)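 Mid-exponential S. aureus ATCC 29213 in brain heart infusion was labelled with 1 μCi/mL ³H-precursor for 10 min at 37 °C before test compound addition (0.25, 0.5 μg/mL). Controls: ciprofloxacin (thymidine), rifampicin (uridine), tetracycline (leucine), fosfomycin (alanine). Samples every 20 min up to 2 h, precipitated in 20% cold TCA, filtered, scintillation-counted. Triplicates, repeated at least twice; % inhibition versus control.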

[6] = system: DNA synthesis (replication) of S. aureus; assay: Macromolecular synthesis assay, [methyl-3H]-thymidine incorporation; format: cell-based, Staphylococcus aureus; conditions: S. aureus ATCC 29213, logarithmic phase; 0.25 and 0.5 μg/mL
Method in brief: as §4

[7] = system: protein synthesis (translation) of S. aureus; assay: Macromolecular synthesis assay, L-[4,5-3H]-leucine incorporation; format: cell-based, Staphylococcus aureus; conditions: S. aureus ATCC 29213, logarithmic phase; 0.25 and 0.5 μg/mL
Method in brief: as §4

[8] = system: peptidoglycan synthesis of S. aureus; assay: Macromolecular synthesis assay, D-[2,3-3H]-alanine incorporation; format: cell-based, Staphylococcus aureus; conditions: S. aureus ATCC 29213, logarithmic phase; 0.25 and 0.5 μg/mL
Method in brief: as §4

[9] = system: S. aureus ATCC 27660 (MRSA); assay: Mouse peritonitis infection model; format: in vivo, Staphylococcus aureus; conditions: mice, antibiotic 3 vs 4
Method in brief: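 Female ICR mice (6–8 weeks, 17–20 g) were infected intraperitoneally with 0.5 mL MRSA ATCC 27660 at 5 × 10⁷ CFU/mL in 5% mucin. The inoculum was grown in brain heart infusion and adjusted to OD540 0.5. A single oral gavage dose was given 1 h post-infection (n = 6/group), with linezolid 10 mg/kg as positive control. Survival was monitored over 2 days.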

[10] = system: T7 polymerase transcription of the dacB gene encoding E. coli PBP4; assay: In vitro transcription assay; format: biochemical; conditions: 0.5, 5, 50 and 160 μg/mL, 2 h at 37 °C
Method in brief: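 Template was pET24a carrying E. coli K12 dacB without the 90-bp signal-peptide region, linearized with XhoI, 2 μL at 0.5 μg/μL per reaction. Run with a T7 transcription kit, test compound or negative control, then iced. DNaseI (37 °C, 15 min) and EDTA with 65 °C for 10 min followed. Transcripts diluted 30-fold and run on a 1% denaturing formaldehyde gel in MOPS pH 7.0.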

[11] = ICR, mouse, plasma, iv, 50 mg/kg
[12] = female, ICR, mouse, plasma, po, 50 mg/kg

purified recombinant PBP2a, sequence (P07944 whole entry): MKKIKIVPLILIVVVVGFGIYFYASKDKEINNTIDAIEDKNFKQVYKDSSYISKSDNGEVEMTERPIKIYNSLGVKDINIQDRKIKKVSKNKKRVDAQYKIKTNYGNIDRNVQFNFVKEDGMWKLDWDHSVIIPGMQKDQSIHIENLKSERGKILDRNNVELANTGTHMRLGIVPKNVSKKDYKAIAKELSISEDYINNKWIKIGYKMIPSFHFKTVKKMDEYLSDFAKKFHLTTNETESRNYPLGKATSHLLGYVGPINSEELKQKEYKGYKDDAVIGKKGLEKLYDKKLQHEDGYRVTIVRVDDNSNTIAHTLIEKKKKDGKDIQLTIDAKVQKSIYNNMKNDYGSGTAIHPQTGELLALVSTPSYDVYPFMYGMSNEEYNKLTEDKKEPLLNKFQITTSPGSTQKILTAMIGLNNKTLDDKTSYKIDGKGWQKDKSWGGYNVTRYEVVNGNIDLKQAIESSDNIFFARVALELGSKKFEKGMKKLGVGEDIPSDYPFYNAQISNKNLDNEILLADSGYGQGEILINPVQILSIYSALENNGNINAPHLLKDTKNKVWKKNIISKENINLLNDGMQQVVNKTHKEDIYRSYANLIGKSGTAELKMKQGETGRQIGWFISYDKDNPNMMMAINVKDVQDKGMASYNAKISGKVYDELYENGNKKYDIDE

For `Fc1ccc(-c2nc(-c3ccc(Oc4ccc(C(F)(F)F)cc4)cc3)no2)cc1` [Compound 1, 5-(4-Fluorophenyl)-3-(4-(4-(trifluoromethyl)phenoxy)phenyl)-1,2,4-oxadiazole], the “MIC (in words)” value (S. aureus) was “poor but reproducible MIC” and the “MIC (in words)” value (E. faecium) was “poor but reproducible MIC”.
`Oc1ccc(-c2nc(-c3ccc(Oc4ccccc4)cc3)no2)cc1` [Compound 2, 4-(3-(4-Phenoxyphenyl)-1,2,4-oxadiazol-5-yl)phenol] gave an MIC [1] of 2 µg/mL (≈ 6.05 µM), an MIC (S. aureus VRS1) of 2 µg/mL (≈ 6.05 µM) and an MIC (S. aureus NRS119) of 2 µg/mL (≈ 6.05 µM). For the same compound, the MIC (S. oralis ATCC 9811) was 32 µg/mL (≈ 96.9 µM), the IC50 [2] was 12.1 µM and the hemolysis at 1 h, 64 μg/mL (Hemolysis assay) was 3%. It also gave an MIC (S. aureus ATCC 29213) of 2 µg/mL (≈ 6.05 µM), an MIC (S. aureus ATCC 27660) of 2 µg/mL (≈ 6.05 µM) and an MIC (S. pyogenes ATCC 49399) of 32 µg/mL (≈ 96.9 µM). The MIC (E. faecium 106 (Van R)) was 2 µg/mL (≈ 6.05 µM), the MIC (S. epidermis ATCC 35547) was 2 µg/mL (≈ 6.05 µM) and the MIC (S. aureus VRS2) was 2 µg/mL (≈ 6.05 µM). The MIC (S. aureus NRS120) was 2 µg/mL (≈ 6.05 µM), the MIC (E. faecalis ATCC 29212) was 2 µg/mL (≈ 6.05 µM) and the MIC [3] was 1 µg/mL (≈ 3.03 µM). For the same compound, the MIC (E. faecalis 201 (Van S)) was 2 µg/mL (≈ 6.05 µM), the MIC (E. faecium NCTC 7171) was 1 µg/mL (≈ 3.03 µM) and the MIC (S. aureus NRS100 (COL)) was 2 µg/mL (≈ 6.05 µM). For the same compound, the AUC(0-inf) (Pharmacokinetics in mice; [11]) was 23000 ng·h/mL, the Vd (Pharmacokinetics in mice; [11]) was 0.86 L/kg and the clearance (Pharmacokinetics in mice; [11]) was 36.2 mL/min/kg. For the same compound, the “volume of distribution (in words)” value (Pharmacokinetics in mice; mice) was “large volume of distribution”.
For `Oc1ccc(-c2nc(-c3ccc(Oc4ccc(C(F)(F)F)cc4)cc3)no2)cc1` [Compound 3, 4-(3-(4-(4-(Trifluoromethyl)phenoxy)phenyl)-1,2,4-oxadiazol-5-yl)phenol], the MIC [1] was 2 µg/mL (≈ 5.02 µM), the “effect on β-galactosidase formation” value [4] was “no effect” and the inhibition of transcription [5] was “did not inhibit”. It also gave an MIC (S. aureus VRS1) of 2 µg/mL (≈ 5.02 µM), an MIC (S. aureus NRS119) of 2 µg/mL (≈ 5.02 µM) and an MIC (S. oralis ATCC 9811) of 32 µg/mL (≈ 80.3 µM). The IC50 [2] was 20.1 µM, the hemolysis at 1 h, 64 μg/mL (Hemolysis assay) was 3% and the MIC (S. aureus ATCC 29213) was 2 µg/mL (≈ 5.02 µM). The MIC (S. aureus ATCC 27660) was 2 µg/mL (≈ 5.02 µM), the MIC (S. pyogenes ATCC 49399) was greater than 32 µg/mL and the MIC (E. faecium 106 (Van R)) was 2 µg/mL (≈ 5.02 µM). For the same compound, the MIC (S. epidermis ATCC 35547) was 2 µg/mL (≈ 5.02 µM), the MIC (S. aureus VRS2) was 2 µg/mL (≈ 5.02 µM) and the MIC (S. aureus NRS120) was 2 µg/mL (≈ 5.02 µM). For the same compound, the MIC (E. faecalis ATCC 29212) was 2 µg/mL (≈ 5.02 µM), the MIC [3] was 1 µg/mL (≈ 2.51 µM) and the “inhibition of replication (DNA synthesis)” value [6] was “did not inhibit”. For the same compound, the inhibition of translation [7] was “did not inhibit”, the “inhibition of peptidoglycan synthesis” value [8] was “inhibited peptidoglycan synthesis” and the MIC (E. faecalis 201 (Van S)) was 2 µg/mL (≈ 5.02 µM). It also gave an MIC (E. faecium NCTC 7171) of 2 µg/mL (≈ 5.02 µM), an MIC (S. aureus NRS100 (COL)) of 2 µg/mL (≈ 5.02 µM) and an AUC(0-inf) (Pharmacokinetics in mice; [11]) of 44200 ng·h/mL. The Vd (Pharmacokinetics in mice; [11]) was 0.37 L/kg, the AUC(0-inf) (Pharmacokinetics in mice; [12]) was 43700 ng·h/mL and the Cmax (Pharmacokinetics in mice; [12]) was 2500 ng/mL. The Tmax (Pharmacokinetics in mice; [12]) was 2 h, the “higher systemic exposure relative to comparator compound” value (Pharmacokinetics in mice; mice, 50 mg/kg iv, compound 3 vs compound 2, compound 4 vs compound 3) was 2 fold and the “volume of distribution (in words)” value (Pharmacokinetics in mice; mice) was “moderate volume of distribution”. For the same compound, the “efficacy following po dosing (comparison)” value [9] was “superior efficacy” and the “effect on dacB mRNA band intensities” value [10] was “no effect”.
